Assay outcomes as filed in PubChem.
Rows were chosen to be rich in hits. Some 4.6% of all compounds tested hit in one or more screens of this group.
PfM18AAP inh = PfM18AAP inhibitors, malaria aminopeptidase, primary screen, biochemical, QFRET, recombinant enzyme. 290,000 tested, 1.2% active. H-Glu-NHMec fluorogenic cleavage. M18 aspartyl aminopeptidase (Plasmodium falciparum 3D7). AID 1822, 2009. inhibition, % at 7.35 µM;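 active means inhibition above the campaign mean inhibition over all tested compounds plus 3 SD, cut at about 28% in these data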
Rtt109 HAT inh = inhibitors of C. albicans Rtt109/Vps75 HAT, primary screen, biochemical, ThioGlo CoA-SH fluorescence, plate reader; Histone acetyltransferase RTT109 (Candida albicans (strain SC5314 / ATCC MYA-2876)), …; purified Rtt109/Vps75, 4 h; inhibition, % at 34.9 µM; 330,000 tested, 0.16% active; AID 540336, 2011;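 active means inhibition of at least 50% in every replicate; inconclusive means best replicate reaches 50% inhibition but some replicates fall short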
FAS-TE inh = FAS thioesterase domain inhibitors, primary screen, biochemical, fluorescence intensity, uHTS; Fatty acid synthase (Homo sapiens), P49327; inhibition, % at 15 µM; recombinant FAS-TE, OMFH fluorogenic substrate, fluorescence endpoint; AID 602261, 2012; 360,000 tested, 0.67% active;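 active means compounds whose normalised, plate-corrected inhibition of enzyme fluorescence in the single-dose primary screen is 50% or more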
ALR inh = inhibitors of human ALR sulfhydryl oxidase, primary screen, biochemical, H2O2 detection, HRP-luminol luminescence, single point; FAD-linked sulfhydryl oxidase ALR (Homo sapiens), P55789; purified ALR, DTT oxidation; inhibition, % (test concentration not listed); 290,000 tested, 3.8% active; AID 485317, 2010;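 active means mean replicate inhibition above about 79%, with every replicate also reaching it, limit read from the data; inconclusive means only one of the two criteria met; inactive means mean below limit and not every replicate reaching it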
UCH37 inh = inhibitors of human UCH37 deubiquitinase, primary screen, biochemical, Ub-AMC cleavage, fluorescence | purified proteasome/UCH37 | inhibition, % (no concentration beside the values) | 330,000 tested, 0.33% active;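 active means mean inhibition over replicate wells above about 20%, limit read from the data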
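Material: Human UCH37 enzyme supplied as purified proteasome complex | Schedule: 30 min preincubation with enzyme, 25 min cleavage at room temperature | Detection: AMC fluorescence 355/460 nm | Measure: % inhibition of Ub-AMC cleavage fluorescence | Controls: Wells without proteasome as full block, compound-free enzyme plus substrate as uninhibited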
HDAC3 inh = HDAC3 deacetylase inhibitors, primary screen, biochemical, fluorescence, cell-free homogeneous | AID 2718, 2010 | Histone deacetylase 3 (Homo sapiens), O15379 | 320,000 tested, 0.15% active | inhibition, % at 8.3 µM | recombinant HDAC3, fluorogenic peptide/trypsin coupled; in the data active means inhibition above about 26%, passing the limit was not always enough; inconclusive means no clear call, values can overlap the other calls
Hits are given with their value; - = inactive; ? = inconclusive; . = not tested or not shown.

SMILES | PfM18AAP inh | Rtt109 HAT inh | FAS-TE inh | ALR inh | UCH37 inh | HDAC3 inh
COc1ccccc1-n1c(SCC(=O)Nc2ccc(Br)cc2)nc(O)cc1=O | - | - | - | 98.9 | - | -
COc1ccccc1OCC(=O)N1CCCC(Nc2ccc(F)c(F)c2)C1 (stereo unspecified) | - | - | - | - | - | -
COc1ccc(/C=N/NC(=O)Cn2nnc3ccccc32)cc1OC | - | - | - | - | . | -
CCc1ccc([C@@H]2CC(=O)[C@@H]3CN(S(=O)(=O)c4ccccc4)[C@H](c4ccc(OC)cc4)C[C@@H]3N2S(=O)(=O)c2ccc(C)cc2)cc1 | . | . | - | . | . | .
O=C(NN=Cc1cccc(OC(=O)c2ccc3c(c2)OCO3)c1)c1cncc(Br)c1 | . | . | . | . | - | .
O=C1N/C(=N\S(=O)(=O)Cc2ccccc2)S/C1=C/c1cc([N+](=O)[O-])ccc1O | - | . | - | 97 | - | ?
Oc1cccc(C=NNc2ccc(Cl)nn2)c1 | . | . | . | . | - | .
NC1=C(c2ccc([N+](=O)[O-])cc2)C(=O)CO1 | - | . | - | . | - | ?
COCc1c(C(=O)NN=C(C)c2ccncc2)nnn1-c1nonc1N | . | . | . | . | - | .
Cc1ccc(-c2nc(CSCC(=O)N3CCOCC3)c(C)o2)cc1 | - | - | - | 99 | - | -
CCCCCCC1CC(C)(C(C)=NNC(N)=O)OC1=O (stereo unspecified) | . | . | . | . | - | .
Cc1ccc(S(=O)(=O)CCSc2cccc(C(=O)Nc3ccccc3C(=O)O)c2)cc1 | - | - | - | 98.7 | 24.8 | -
Cc1cc(C=NNC(=O)C(O)(c2ccccc2)c2ccccc2)c(C)n1-c1ccc(C(=O)O)cc1 | . | . | . | . | - | .
COc1cc(C(=O)ON=C2C=C(C)C(=O)C=C2C)cc(OC)c1OC | . | . | . | . | - | .
COc1ccc(C=NNS(=O)(=O)c2ccc(C)cc2)cc1 | . | . | . | . | - | .
COC(=O)CSCc1nc2ccccc2[nH]c1=O | - | - | - | 99.3 | - | -
CC1CC(=NNC(N)=S)c2cc(Cl)ccc2S1 (stereo unspecified) | . | . | . | . | - | .
COc1cc(/C=N\Nc2nc3ccccc3[nH]2)cc(OC)c1OC | - | - | - | 98.8 | . | -
COc1cccc(C(=O)NNC2=CC(=O)CC(C)(C)C2)c1 | 31 | - | - | - | - | -
CC1(C)CC(=O)C(C(c2ccc(F)cc2)C2C(=O)CC(C)(C)CC2=O)C(=O)C1 | - | - | - | - | - | -
Cc1nnc(SCc2cnc(-c3ccccc3)o2)[nH]c1=O | - | - | - | 99 | - | -
Cc1ccc(CSc2ccc(S(=O)(=O)N3CCOCC3)cn2)cc1 | . | - | - | - | - | -
O=C(CN1CCOCC1)NN=Cc1ccc(C(=O)O)cc1 | . | . | . | . | - | .
COc1cc2c(C)nc3c(c(C)nn3-c3ccccc3)c2cc1OC | - | - | - | . | - | -
COc1ccc(C(=O)NC(=S)NNC(=O)c2cccnc2)cc1 | - | - | - | 99 | - | -
SMILES | PfM18AAP inh | Rtt109 HAT inh | FAS-TE inh | ALR inh | UCH37 inh | HDAC3 inh
CC(CCc1ccccc1)=NNC(=O)CCc1ccccc1 | . | . | . | . | - | .
COc1ccc(C(C)=NNc2nc(-c3ccccc3)cc(=O)[nH]2)cc1 | . | . | . | . | - | .
COc1ccc(C2CC(c3cccs3)=NN2C(=O)CSc2nc(=O)n3ccccc3n2)cc1 (stereo unspecified) | . | - | - | . | - | .
CC1CCN(C(=O)CSCC(=O)Nc2nc(-c3cccs3)cs2)CC1 | - | - | - | 98 | - | -
Cc1ccc(N(C(=O)c2snc(C(N)=O)c2N)C(CC(C)C)C(=O)NC2CCCC2)cc1 (stereo unspecified) | - | - | - | - | - | -
Cc1cnc(NC(=O)CSc2nnc(COc3c(C)cccc3C)o2)s1 | 28 | - | - | - | - | -
O=C(NCc1ccccn1)C(=O)NCC(c1ccco1)N1CCOCC1 (stereo unspecified) | - | - | - | - | - | -
CCOc1cc(/C=C(\C#N)c2[nH]nc(N)c2C#N)ccc1O | - | - | - | 99.2 | . | -
COc1cccc(N2CCN(CC(=O)NCc3cccs3)CC2)c1 | - | - | - | 98.6 | - | -
Cc1ccccc1NCC(=O)NN=Cc1c[nH]c2ccccc12 | . | . | . | . | - | .
COc1cc(C=NNc2ccccn2)ccc1O | . | . | . | . | - | .
Cc1ccc2nc(-c3ccc(SCC(=O)O)nc3)[nH]c2c1 | - | - | - | 98 | - | -
Cn1nnnc1SCC(=O)c1cccs1 | - | - | - | - | - | -
CCC1(c2ccc(Cl)cc2)NC(=S)N(c2ccc(C)c(C)c2)N1 (stereo unspecified) | - | . | - | 97 | - | -
O=C(COc1ccc(Cl)cc1Cl)NNC(=S)NCc1ccco1 | - | - | - | 83 | - | -
Cc1ccc(NC2=C([N+](=O)[O-])CS(=O)(=O)C2)cc1 | - | - | - | - | - | -
CC(C)CNC(=O)CC(=O)NN=Cc1cccs1 | . | . | . | . | - | .
Cc1cc(O)ccc1NC(=O)c1ccccc1 | - | - | - | 98.8 | - | -
Cc1oc(C(=O)O)cc1CSCc1cc(C(=O)O)c(C)o1 | - | - | - | 99 | - | -
O=C(CN1CCN(Cc2ccccc2)CC1)NN=Cc1c[nH]c2ccccc12 | . | . | . | . | - | .
O=c1oc2c(O)c(O)cc3c(=O)oc4c(O)c(O)cc1c4c23 | 29.5 | - | 83.6 | - | . | -
O=C(Nc1ccc(Oc2cccnc2)cc1)c1cccc([N+](=O)[O-])c1 | - | - | 57.4 | - | - | -
O=c1c2ccccc2nc(COc2ccccc2)n1N=Cc1ccc(O)c(O)c1 | . | . | . | . | - | .
COc1ccc(C2C=C(c3ccc(C)cc3)Nc3ncnn32)cc1 (stereo unspecified) | - | - | - | . | - | .
O=C(NN=Cc1ccc(Cl)c([N+](=O)[O-])c1)c1cnccn1 | . | . | . | . | - | .
SMILES | PfM18AAP inh | Rtt109 HAT inh | FAS-TE inh | ALR inh | UCH37 inh | HDAC3 inh
O=C1CCCC/C1=N\Nc1ccc(C2CCCCC2)cc1 | - | . | . | 97.7 | . | -
COC(=O)c1ccc(NC(=S)NNC(=O)c2ccccc2)cc1 | - | - | - | 92 | - | -
CN(C)c1ccc(/C=N/N=C2/SC(CC(=O)O)C(=O)N2c2ccc(O)cc2)cc1 (stereo unspecified) | - | - | - | 97 | . | -
O=c1/c(=C/c2ccccn2)sc2nc3ccccc3n12 | 36 | - | - | . | . | .
Cc1n[nH]c(C)c1Sc1ccccc1N | - | - | - | 96 | - | -
Cc1ccc2nc(N3C(=O)C(O)=C(C(=O)c4ccco4)C3c3ccc(C)o3)sc2c1 (stereo unspecified) | - | - | - | 89 | . | -
Cc1c(C=NNC(=O)c2cccc(F)c2)cnn1C | . | . | . | . | - | .
Nc1nonc1-n1nnc(C(=O)NN=Cc2cccc(O)c2)c1CN1CCCC1 | . | . | . | . | - | .
O=C(CCN1CCc2ccccc2CC1)c1ccc2c(c1)OCCO2 | - | 177 | - | - | - | -
Cc1ccc(NC2CCCN(C(=O)CSc3ccccn3)C2)cc1C (stereo unspecified) | - | - | - | 99 | - | -
Cc1ccc2nc(N3C(=O)C(O)=C(C(=O)c4ccc(C)o4)C3c3ccco3)sc2c1 (stereo unspecified) | . | - | - | - | . | -
CCOc1cc(C(=O)NN=C(C)Cc2ccc(OC)cc2)cc(OCC)c1OCC | . | . | . | . | - | .
COc1ccc(NC2CC(=O)N(c3ccccc3)C2=O)cc1 (stereo unspecified) | - | - | - | . | - | -
